Published values of several laboratories.
Target: Platelet-derived growth factor receptor beta (PDGFRB, Homo sapiens, UniProt P09619)

O=C(c1ccc(Nc2ncc(Cl)c(-c3cc4ccccc4s3)n2)cc1)N1CCC(N2CCCC2)CC1
remaining binding (binding; competition with immobilised ligand; 1 µM): 1.9%

CN(C)c1ncc(F)c(-c2cnn3ncccc23)n1
remaining binding (binding; 1 µM): 100%

O=C(Nc1c[nH]nc1C(=O)NC1CCNCC1)c1cc(F)cc(F)c1
remaining binding (binding; competition with immobilised ligand; 1 µM): 100%

COc1cnc(Nc2cccc(S(N)(=O)=O)c2)nc1N1CCN(c2ccccc2)C(=O)C1
remaining binding (binding; competition with immobilised ligand; 1 µM): 94%

O=C(NCCCN1CCOCC1)c1ccc(Nc2nccc(-c3cc4ccccc4s3)n2)cc1
remaining binding (binding; competition with immobilised ligand; 1 µM): 13%

COc1ccc2c(c1)O[C@@H](c1ccc(OC)c(OC)c1)C[C@H]2NC(=O)C1(c2ccc3c(c2)OC(F)(F)O3)CC1
remaining binding (cell-free assay; competition with immobilised ligand; 1 µM): 100%

c1cncc(-c2cccc(Nc3nccc(NC4CCCCC4)n3)c2)c1
remaining binding (binding; competition with immobilised ligand; 10 µM): 0%

CC(C)(C)c1ccc(-c2nc(CBr)nn2-c2cccc(O)c2)cc1
remaining binding (cell-free assay; competition with immobilised ligand; 10 µM): 86%

N[C@H]1CCN(c2nccc(-c3cnn4ncccc34)n2)C1
remaining binding (binding; 1 µM): 93%

CC(=O)Nc1c(C(C)=O)c(=O)n(C)c2nc(-c3ccc(Cl)cc3Cl)c(-c3ccc(Cl)cc3)cc12
remaining binding (cell-free assay; competition with immobilised ligand; 1 µM): 100%

CN(CCCC(F)(F)F)c1nccc(-c2cnn3ncccc23)n1
remaining binding (binding; 1 µM): 95%

C[C@@H]1CN(c2cc(-c3n[nH]c4ccc(OC5(C)CC5)cc34)ncn2)C[C@H](C)O1
remaining binding (cell-free assay; competition with immobilised ligand; 0.1 µM): 73%

C[C@@H]1CCN(c2nccc(-c3cnn4ncccc34)n2)C1
remaining binding (binding; 1 µM): 100%

CNC(=O)[C@@H]1CC[C@@H](n2c(-c3ccc4cnccc4c3)nc3ccc(C(=O)NCc4cccc(C(N)=O)c4)cc32)C1
remaining binding (binding; competition with immobilised ligand; 1 µM): 100%

O=C(NCCCN1CCOCC1)c1ccc(Nc2ncc(Cl)c(-c3ccc(Cl)s3)n2)cc1
remaining binding (binding; competition with immobilised ligand; 1 µM): 0.05%

Cc1cc(-n2nc(Cc3cc(F)cc(C(F)(F)F)c3)nc2C)ccc1C(N)=O
remaining binding (cell-free assay; competition with immobilised ligand; 1 µM): 98%

C[C@@H]1CN(c2ccc3ncc(-c4ccc5[nH]nc(C6CC6)c5c4)n3n2)C[C@H](C)O1
remaining binding (binding; competition with immobilised ligand; 0.5 µM): 12%

FC(F)(F)c1ccc2c(c1)nc(-c1cccnc1)n2C1CC1
remaining binding (cell-free assay; competition with immobilised ligand; 1 µM): 100%

C[C@@H](c1ccc(-n2cnc3c(N)ncnc32)cc1)N1CCc2nn(C)c(Cc3ccccc3)c2C1=O
remaining binding (binding; competition with immobilised ligand; 0.1 µM): 17%

CCOCCn1cc(C(=O)Nc2ccc(-n3nc(-c4cccnc4)cc3C(F)(F)F)cn2)ccc1=O
remaining binding (cell-free assay; competition with immobilised ligand; 1 µM): 88%

c1cnn2ncc(-c3ccnc(N4CCC45COC5)n3)c2c1
remaining binding (binding; 1 µM): 78%

O=C(Nc1cnc(Oc2ccc(F)cc2)nc1)N1CCc2ncccc2[C@@H]1c1ccc(F)cc1
remaining binding (cell-free assay; competition with immobilised ligand; 1 µM): 100%

CN(c1nccc(-c2cnn3ncccc23)n1)C1CC1
remaining binding (binding; 1 µM): 98%

CNC(=O)Nc1ccc2c(c1)[C@@]1(CC2)OC(=O)N(CC(=O)N(Cc2ccc(F)cc2)[C@@H](C)C(F)(F)F)C1=O
remaining binding (cell-free assay; competition with immobilised ligand; 1 µM): 87%

CCN1CCN(Cc2ccc(C(=O)Nc3ccc(C)c(Oc4ccc5c(c4)CC(=O)N5)c3)cc2C(F)(F)F)CC1
remaining binding (binding; competition with immobilised ligand; 1 µM): 0.85%
